Reference: ChEMBL document CHEMBL1124846, “Synthesis, antiproliferative, and antiviral activity of certain 4-substituted and 4,5-disubstituted 7-[(1,3-dihydroxy-2-propoxy)methyl]pyrrolo[2,3-d]pyrimidines” (J Med Chem, 1990)
Values joined by “and” are separate entries in the source; they are usually repeats but may differ in a detail not shown here. Equal values may be shown once.

Tests used:
[1] = Cytotoxic activity against HFF cells.; assay type: cell-based; conditions: Homo sapiens
Method in brief: (§1)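 Cytotoxicity was scored visually in uninfected HFF or BSC-1 monolayers within the plaque-reduction assays. Drug-induced cytopathology was read at 35- and 60-fold magnification on a 0 to 4+ scale on the day plaques were stained and counted.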

[2] = system: Human betaherpesvirus 5; assay: Inhibition of human cytomegalovirus (HCMV) in plaque reduction assay; assay type: functional, organism-based
Method in brief: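 HCMV Towne strain (plaque-purified P0) plaque reduction in HFF monolayers in MEM(E) with 10% FBS. Inoculum held about 50 PFU, with compound dissolved in the overlay medium. IC50 came from linear regression of percent inhibition against log concentration, with ganciclovir or acyclovir positive controls in every set; two to five experiments.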

[3] = system: L1210; assay: In vitro inhibition of L1210 cell growth.; assay type: functional, Mus musculus; set-up: concentration or dose not given beside the values
Method in brief: (§2)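 Murine L1210 leukemia cells in static suspension culture in Fischer's medium with compound for 4 days. Growth rate is the ratio of control to treated population doubling time; where the rate changed, the final rate was used. IC50 is the concentration giving 50% of control growth rate; single-concentration value at 100 μM.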

[4] = system: L1210; assay: In vitro inhibition of L1210 cell growth to half of the control rate; assay type: functional, cell-based; conditions: Mus musculus; method in brief: as §2
[5] = system: Human alphaherpesvirus 1; assay: Inhibition of herpes simplex virus (HSV-1) in plaque reduction assay; assay type: functional, organism-based
Method in brief: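 HSV-1 S-148 strain plaque reduction in BSC-1 monkey kidney monolayers, with about 100 PFU inoculum and compound dissolved in the overlay medium. IC50 came from linear regression of percent inhibition against log concentration, with a positive control in each set.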

[6] = Cytotoxic activity against BSC cells; assay type: cell-based; conditions: Cercopithecidae; method in brief: as §1
[7] = system: Human alphaherpesvirus 1; assay: Inhibition of herpes simplex virus (HSV-1) in yield reduction assay; assay type: functional, organism-based
[8] = system: Neoplastic cell line; assay: Cytotoxic activity against KB cells.; assay type: cell-based; conditions: Homo sapiens
Method in brief: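 KB cells (human oral epidermoid carcinoma) grown in MEM(H) with 5% FBS. Compound effect on incorporation of radiolabelled precursors into DNA, RNA and protein was measured. IC50s came from linear regression of percent inhibition against log concentration, and the three IC50s were averaged.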

SMILES	IC50 [1] [µM]	IC50 [2]	Activity [3] [%]	IC50 [4] [µM]	IC50 [5] [µM]	IC50 ([2]; Human betaherpesvirus 5) [µM]	IC50 [6] [µM]	IC90 [7] [µM]	IC50 [8] [µM]
Nc1ncnc2c1c(I)cn2COC(CO)CO	> 100	3.1 µM and 0.9 µM	6	2.8	4				
CCNc1ncnc2c1c(Cl)cn2COC(CO)CO	> 100		78	> 100	> 100	100	> 100		
Nc1ncnc2c1c(Cl)cn2COC(CO)CO	> 100	8 µM	6	2.3	16	9.8	> 100	22	> 100
Nc1ncnc2c1c(Br)cn2[C@@H]1O[C@H](CO)[C@@H](O)[C@H]1O		3.4 µM	9	4					2.3
OCC(CO)OCn1cc(Br)c2c(NO)ncnc21	> 100	1.2 µM and 10 µM	0	3.7	2.9			> 100	320
Nc1nc2c(ncn2COCCO)c(=O)[nH]1 [ACYCLOVIR]		63 µM			4		> 100	7	> 100
CCNc1ncnc2c1c(Br)cn2COC(CO)CO	> 100		95		> 100	> 100	> 100		
Nc1ncnc2c1ccn2COC(CO)CO	> 100		106		> 100	> 100	> 100		
